Laboratory results as given in ChEMBL document CHEMBL2311413, “N-cinnamoylated chloroquine analogues as dual-stage antimalarial leads” (J Med Chem, 2013).
pIC50: −log10 of the molar value. Calls of active or inactive are those of the source. No cut-off for these calls is given here.

Assays:
[1] = test system: Plasmodium berghei; experiment: Antiplasmodial activity against Plasmodium berghei liver stage form transfected in human Huh-7 cells assessed as cell viability after 48 hrs by luciferase reporter gene assay; type: functional, organism-based; conditions: Huh-7, 48 h
[2] = test system: Plasmodium falciparum; experiment: Antiplasmodial activity against CQ-resistant Plasmodium falciparum 3D7 blood stage form after 48 hrs by FACSort cytometry; type: functional, organism-based; conditions: 3D7, 48 h
[3] = test system: Plasmodium falciparum; experiment: Antiplasmodial activity against CQ-resistant Plasmodium falciparum W2 blood stage form after 48 hrs by FACSort cytometry; type: functional, organism-based; conditions: W2, 48 h
[4] = Inhibition of beta-hematin formation at 0.1 to 1 mM after 48 hrs relative to control; type: functional
Procedure, shortened: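 Compounds in DMSO, 0.1−1 mM, added in triplicate to hemin chloride in DMSO (5.2 mg/mL). Formation started with 0.2 M acetate buffer pH 4.4, then 37 °C for 48 h. After centrifugation, pellet washed four times with DMSO and dissolved in 0.2 M NaOH, diluted 1:6 in 0.1 M NaOH, absorbance at 405 nm. Water and DMSO as negative controls.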

[5] = test system: Mus musculus; experiment: Toxicity in Plasmodium berghei infected Swiss Webster mouse at 100 mg/kg, ip bid administered for 4 days by Giemsa staining method; type: organism-based; set-up: dose 100 mg/kg, route intraperitoneal; conditions: in vivo, 96 h
Procedure, shortened: (§1)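 Female Swiss Webster mice (n = 5) infected ip with 10^6 P. berghei-infected erythrocytes. Treatment began 2 h later: ip 10, 30 or 100 mg/kg twice daily for 4 days. Chloroquine control at 3, 10 and 30 mg/kg ip twice daily. Daily checks for toxicity and for parasitemia on Giemsa-stained blood smears; survival followed over time.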

[6] = test system: Plasmodium berghei; experiment: Antimalarial activity against Plasmodium berghei infected in Swiss Webster mouse assessed as increase in survival time at 10 mg/kg, ip bid administered for 4 days by Giemsa staining method relative to untreated control; type: functional
Procedure, shortened: (§2)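 Female Swiss Webster mice (n = 5) infected ip with 10^6 P. berghei-infected erythrocytes. Dosing began 2 h later by ip injection twice daily for 4 days; chloroquine control at 3, 10, 30 mg/kg ip twice daily. Mice checked daily for toxicity and parasitemia (Giemsa-stained blood smears). Survival after treatment start compared with untreated controls.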

[7] = test system: Plasmodium berghei; experiment: Antimalarial activity against Plasmodium berghei infected in Swiss Webster mouse assessed as increase in survival time at 30 mg/kg, ip bid administered for 4 days by Giemsa staining method relative to untreated control; type: functional; procedure, shortened: as §2
[8] = test system: Huh-7; experiment: Cytotoxicity against human HuH7 cells assessed as cell viability by AlamarBlue assay; type: cell-based
Procedure, shortened: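 Huh-7 human hepatoma cells grown in RPMI 1640 with 10% FCS, nonessential amino acids, glutamine and 10 mM HEPES pH 7, 37 °C, 5% CO2; 1.2 × 10^4 cells/well seeded the day before. Compound added ~1 h before P. berghei sporozoite infection and renewed at 24 h. Viability read by AlamarBlue per manufacturer's protocol at 48 h post-infection.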

[9] = test system: Mus musculus; experiment: Toxicity in Plasmodium berghei infected Swiss Webster mouse at 10 to 100 mg/kg, ip bid administered for 4 days by Giemsa staining method; type: organism-based; set-up: dose 10-100 mg/kg, route intraperitoneal; conditions: in vivo, 96 h; procedure, shortened: as §1
[10] = test system: Plasmodium berghei; experiment: Antimalarial activity against Plasmodium berghei infected in Swiss Webster mouse assessed as increase in survival time at 100 mg/kg, ip bid administered for 4 days by Giemsa staining method relative to untreated control; type: functional; conditions: route intraperitoneal; procedure, shortened: as §2

Compound | pIC50 [1] | pIC50 [2] | pIC50 [3] | inhibition [4] [%] | other results
O=C(/C=C/c1cccc(F)c1)NCCCCNc1ccnc2cc(Cl)ccc12 | 5.95 | 7.29 | 7.47 | 50 | –
O=C(/C=C/c1ccc(Br)cc1)NCCCNc1ccnc2cc(Cl)ccc12 | – | 7.30 | 7.42 | – | –
CC(C)c1ccc(/C=C/C(=O)NCCCCNc2ccnc3ccccc23)cc1 | – | – | 6.94 | – | –
CCN(CC)CCCC(C)Nc1ccnc2cc(Cl)ccc12 (stereo not drawn) [CHLOROQUINE] | 4.80 | – | – | > 75 | –
CC(C)c1ccc(/C=C/C(=O)NCCCCNc2ccnc3cc(Cl)ccc23)cc1 | 5.60 | 7.81 | 7.96 | 50 | Activity [5]: Toxic; Activity [6]: inactive; Activity [7]: inactive
COc1ccc(/C=C/C(=O)OCCCCNc2ccnc3cc(Cl)ccc23)cc1 | 5.19 | – | 6.91 | 50 | –
O=C(/C=C/c1ccccc1)NCCCNc1ccnc2cc(Cl)ccc12 | – | 6.85 | 7.13 | – | –
O=C(/C=C/c1ccccc1[N+](=O)[O-])NCCCCNc1ccnc2cc(Cl)ccc12 | 5.96 | 7.24 | 7.42 | 50 | –
CC(C)c1ccc(/C=C/C(=O)NCCCCN2CCOCC2)cc1 | < 5.00 | – | < 5.00 | – | –
O=C(/C=C/c1ccc([N+](=O)[O-])cc1)NCCCCNc1ccnc2cc(Cl)ccc12 | – | 7.31 | 7.63 | > 75 | –
COc1ccc(/C=C/C(=O)NCCCCNc2ccnc3cc(Cl)ccc23)cc1OC | 5.39 | – | 6.96 | – | Activity [8]: Non-toxic
O=C(/C=C/c1ccc(Br)cc1)NCCCCNc1ccnc2cc(Cl)ccc12 | 5.64 | 7.54 | 7.74 | > 75 | –
CC(C)c1ccc(/C=C/C(=O)NCCCCCNc2ccnc3cc(Cl)ccc23)cc1 | – | – | 7.50 | 50 | –
Nc1ccc(/C=C/C(=O)NCCCNc2ccnc3cc(Cl)ccc23)cc1 | – | 6.87 | 7.10 | – | –
COc1ccc(/C=C/C(=O)NCCCC(C)Nc2cc(OC)cc3cccnc23)cc1 (stereo not drawn) | 5.63 | – | < 5.00 | – | –
COc1ccc(/C=C/C(=O)NCCCCNc2ccnc3cc(Cl)ccc23)cc1 | 5.54 | 7.51 | 7.70 | 50 | Activity [9]: Non-toxic; Survival [10]: 2 days; Activity [6]: inactive; Activity [7]: inactive; Activity [8]: Non-toxic
O=C(/C=C/c1ccc(Cl)cc1)NCCCCNc1ccnc2cc(Cl)ccc12 | 5.84 | 7.58 | 7.94 | 50 | Activity [5]: Toxic; Survival ([6]; route intraperitoneal): 2 days; Survival ([7]; route intraperitoneal): 2 days
O=C(/C=C/c1cccc([N+](=O)[O-])c1)NCCCNc1ccnc2cc(Cl)ccc12 | – | 7.28 | 7.30 | 50 | –
O=C(/C=C/c1ccc([N+](=O)[O-])cc1)NCCCNc1ccnc2cc(Cl)ccc12 | – | 7.28 | 7.63 | 50 | –

Compound | pIC50 [1] | pIC50 [2] | pIC50 [3] | inhibition [4] [%] | other results
O=C(/C=C/c1ccc(Cl)cc1)NCCCNc1ccnc2cc(Cl)ccc12 | – | 7.33 | 7.38 | 50 | –
O=C(/C=C/c1ccccc1)NCCCCNc1ccnc2cc(Cl)ccc12 | 5.97 | 7.20 | 7.33 | – | –
O=C(/C=C/c1ccc(F)cc1)NCCCNc1ccnc2cc(Cl)ccc12 | – | 7.32 | 7.33 | – | –
CN(C)c1ccc(/C=C/C(=O)NCCCCNc2ccnc3cc(Cl)ccc23)cc1 | – | – | 7.59 | 50 | –
Nc1ccc(/C=C/C(=O)NCCCCNc2ccnc3cc(Cl)ccc23)cc1 | – | 7.11 | 7.23 | – | –
O=C(/C=C/c1ccc(F)cc1)NCCCCNc1ccnc2cc(Cl)ccc12 | 5.85 | 7.40 | 7.71 | 50 | –
C[C@@H]1CC[C@H]2[C@@H](C)C(=O)O[C@@H]3O[C@@]4(C)CC[C@@H]1[C@]32OO4 [ARTEMISININ] | – | 7.63 | 8.02 | < 50 | –
CC(C)c1ccc(/C=C/C(=O)NCCCNc2ccnc3cc(Cl)ccc23)cc1 | – | 7.30 | 7.42 | – | –
COc1ccc(/C=C/C(=O)NCCCCCNc2ccnc3cc(Cl)ccc23)cc1 | 5.64 | – | 7.30 | – | –
O=C(/C=C/c1cccc([N+](=O)[O-])c1)NCCCCNc1ccnc2cc(Cl)ccc12 | – | 7.38 | 7.58 | – | –
O=C(/C=C/c1cccc(F)c1)NCCCNc1ccnc2cc(Cl)ccc12 | – | 6.86 | 7.13 | – | –
O=C(/C=C/c1ccccc1[N+](=O)[O-])NCCCNc1ccnc2cc(Cl)ccc12 | – | 7.19 | 7.28 | 50 | –
COc1cc(NC(C)CCCN)c2ncccc2c1 (stereo not drawn) [PRIMAQUINE] | 5.12 | – | – | – | –
Cc1ccc(/C=C/C(=O)NCCCCNc2ccnc3cc(Cl)ccc23)cc1 | 5.63 | 7.62 | 7.77 | – | –
COc1ccc(/C=C/C(=O)NCCCNc2ccnc3cc(Cl)ccc23)cc1 | 5.40 | 7.31 | 7.26 | – | –
O=C(/C=C/c1ccc(Cl)cc1)NCCCCCNc1ccnc2cc(Cl)ccc12 | 5.79 | – | 7.60 | – | –
Cc1ccc(/C=C/C(=O)NCCCNc2ccnc3cc(Cl)ccc23)cc1 | – | 7.25 | 7.32 | – | –
COc1ccc(/C=C/C(=O)NCCCCNc2ccncc2)cc1 | < 5.00 | – | < 5.00 | – | –
